Test results taken from paper PMC6542785 (Acta Pharmaceutica Sinica. B, 2018).

Legend:
Format in all cases: cell-based, human
MCF-7/ADR cells = experiment: Dox efflux assay
How it was run: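 MCF-7/ADR and MCF-7 cells, in RPMI-1640 with 10% FBS and penicillin/streptomycin (1 μg/mL doxorubicin added to maintain the ADR line), loaded with test compound (10 µg/mL Dox equivalent) for 4 h. Washed, then chased in fresh drug-free medium for 2 or 4 h at 37 °C. Collected and PBS-washed; retained Dox read by flow cytometry. Efflux ratio from retained versus initial uptake; mean ± SD, n=3.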

[1] = test system: mitochondria of HeLa cells; experiment: Mitochondria targeting, quantification in isolated mitochondria; details: 10 μg/mL Dox equivalent, flow cytometry, n=3
How it was run: (§1)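 HeLa cells (DMEM) or MCF-7 cells (RPMI-1640), both with 10% FBS, grown at 37 °C, 5% CO2 and treated in 12-well plates with test compound (10 μg/mL Dox equivalent). Collected into mitochondria extraction reagent on ice for 10 min, then homogenised. Spun at 600×g for 10 min; supernatant spun at 11,000×g for 10 min. Pelleted mitochondria analysed for Dox by flow cytometry.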

[2] = test system: mitochondria of MCF-7 cells; experiment: as above; details: 10 μg/mL Dox equivalent, flow cytometry, n=3
How it was run: as §1

COc1cccc2c1C(=O)c1c(O)c3c(c(O)c1C2=O)C[C@@](O)(C(=O)CO)C[C@@H]3O[C@H]1C[C@H](N)[C@H](O)[C@H](C)O1 [Dox, doxorubicin]
Dox efflux rate in MCF-7/ADR, fold higher than in MCF-7 cells (MCF-7/ADR cells; 2 h in drug-free medium after 4 h loading): 1.74 fold | Dox efflux rate in MCF-7/ADR, fold higher than in MCF-7 cells (MCF-7/ADR cells; 4 h in drug-free medium after 4 h loading): 2.08 fold | mitochondria distribution [1]: < 5% | mitochondria distribution [2]: < 5%
